Test results reported in ChEMBL document CHEMBL4385592, “4-Imidazo[2,1-b]thiazole-1,4-DHPs and neuroprotection: preliminary study in hits searching” (Eur J Med Chem, 2019).

What was measured:
[1] = target: T1, Voltage-gated L-type calcium channel (Homo sapiens, UniProt Q13936+Q13698+Q01668+O60840); test: (§1) Inhibition of voltage-dependent L-type calcium channel in human U373MG cells assessed as protection against oxygen glucose deprivation/reperfusion-induced injury by measuring recovery of cell viability at 1 uM administered at onset of reperfusion period measured after 16 hrs by alamar blue assay relative to control; format: cell-based
Method in brief: (§2)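 U-373 MG astrocytoma cells seeded at 30000 cells/ml and grown 24 or 48 h (37 °C/5% CO2). OGD: 24 h at 37 °C in glucose-free DMEM pre-bubbled with 95% N2/5% CO2, in a sealed nitrogen-flushed chamber. Then 16 h reperfusion in normal medium; compounds added at reperfusion, diluted from DMSO stock (DMSO ≤0.1%). Viability by alamarBlue, 4 h at 37 °C, fluorescence ex 530–560/em 590 nm. Expressed as % recovery from injury, mean ± S.E. of ≥3 experiments in sixuplicate.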

[2] = target: T1, Voltage-gated L-type calcium channel; test: as §1, with “at 20” for “at 1”; format: cell-based; method in brief: as §2
[3] = target: T1, Voltage-gated L-type calcium channel; test: Inhibition of voltage-dependent L-type calcium channel in human SH-SY5Y cells assessed as protection against glutamate-induced excitotoxicity by measuring recovery of cell viability at 1 uM measured after 24 hrs by alamar blue-based fluorescence method relative to control
[4] = target: T1, Voltage-gated L-type calcium channel; test: Inhibition of voltage-dependent L-type calcium channel in human SH-SY5Y cells assessed as protection against glutamate-induced excitotoxicity by measuring recovery of cell viability at 20 uM measured after 24 hrs by alamar blue-based fluorescence method relative to control
Left cardiac atrium [5] = test: Negative inotropic activity in guinea pig left atrium assessed as decrease in developed tension at 5 x 10^-5 M relative to control; format: ADME, tissue-based, Cavia porcellus; parameters: scale not given: the % may be the effect or the level left; conditions: 50 µM
Right cardiac atrium [6] = test: Negative chronotropic activity in guinea pig spontaneously beating right atrium assessed as decrease in atrial rate at 10^-5 M relative to control; format: ADME, tissue-based, Cavia porcellus; parameters: scale not given: the % may be the effect or the level left; conditions: 10 µM
Aorta [7] = test: Inhibition of calcium-induced contraction in K+-depolarized guinea pig aortic strips at 5 x 10^-5 M relative to control; format: tissue-based; conditions: Cavia porcellus
[8] = target: T2, Voltage-gated L-type calcium channel (Rattus norvegicus, UniProt P22002+Q02485+P27732); test: as §1, with “Wistar rat brain slices” for “human U373MG cells”, “LDH release” for “cell viability”, “20” for “1”, “90 mins” for “16 hrs”, “spectrophotometric” for “alamar blue”; parameters: scale not given: the % may be the effect or the level left; conditions: 1.5 h
[9] = target: T2, Voltage-gated L-type calcium channel; test: as §1, with “Wistar rat brain slices” for “human U373MG cells”, “edema formation” for “cell viability”, “20” for “1”, “90 mins” for “16 hrs by alamar blue assay”; parameters: scale not given: the % may be the effect or the level left; conditions: 1.5 h
Right cardiac atrium [10] = test: Negative chronotropic activity in guinea pig spontaneously beating right atrium assessed as decrease in atrial rate; format: tissue-based; conditions: Cavia porcellus
[11] = Selectivity ratio of EC50 for negative chronotropic activity in guinea pig spontaneously beating right atrium to EC50 for negative inotropic activity in guinea pig left atrium; format: ADME, tissue-based, Cavia porcellus
Left cardiac atrium [12] = test: Negative inotropic activity in guinea pig left atrium assessed as decrease in developed tension at 10^-5 M relative to control; parameters: scale not given: the % may be the effect or the level left; conditions: 10 µM
Left cardiac atrium [13] = test: Negative inotropic activity in guinea pig left atrium assessed as decrease in developed tension at 0.001 to 100 uM relative to control; format: ADME, tissue-based; conditions: Cavia porcellus
Aorta [14] = test: Inhibition of calcium-induced contraction in K+-depolarized guinea pig aortic strips at 10^-4 M relative to control; format: tissue-based; conditions: Cavia porcellus
Left cardiac atrium [15] = test: Negative inotropic activity in guinea pig left atrium assessed as decrease in developed tension at 10^-6 M relative to control; format: ADME, tissue-based, Cavia porcellus; parameters: scale not given: the % may be the effect or the level left; conditions: 1 µM
Left cardiac atrium [16] = test: Negative inotropic activity in guinea pig left atrium assessed as decrease in developed tension at 5 x 10^-6 M relative to control; format: ADME, tissue-based, Cavia porcellus; parameters: scale not given: the % may be the effect or the level left; conditions: 5 µM
Left cardiac atrium [17] = test: Negative inotropic activity in guinea pig left atrium assessed as decrease in developed tension at 5 x 10^-7 M relative to control; format: ADME, tissue-based, Cavia porcellus; parameters: scale not given: the % may be the effect or the level left; conditions: 0.5 µM
Right cardiac atrium [18] = test: Negative inotropic activity in guinea pig right atrium assessed as decrease in developed tension at 10^-5 M relative to control; format: ADME, tissue-based, Cavia porcellus; parameters: scale not given: the % may be the effect or the level left; conditions: 10 µM
[19] = system: Left cardiac atrium (Cavia porcellus); test: Negative inotropic activity in guinea pig left atrium assessed as decrease in developed tension
Left cardiac atrium [20] = test: Negative inotropic activity in guinea pig left atrium assessed as decrease in developed tension at 10^-4 M relative to control; format: ADME, tissue-based, Cavia porcellus; parameters: scale not given: the % may be the effect or the level left; conditions: 100 µM
Right cardiac atrium [21] = test: Negative chronotropic activity in guinea pig spontaneously beating right atrium assessed as decrease in atrial rate at 5 x 10^-5 M relative to control; format: tissue-based, Cavia porcellus; parameters: scale not given: the % may be the effect or the level left; conditions: 50 µM

Row | Compound | Activity [1] | Activity [2] | Activity [3] | Activity [4] | Activity (Right cardiac atrium [6]) | Activity [8] | Activity [9] | EC50 (Right cardiac atrium [10]) | EC50 (Left cardiac atrium [13]) | inhibition at 100 µM (Aorta [14]) | further results
1 | CCOC(=O)C1=C(C)NC(C)=C(C(=O)OCC)C1c1c(-c2ccc(F)cc2)nc2sc(Br)cn12 | < 5% | < 5% | < 5% | < 5% | 25% | – | – | – | – | – | Activity (Left cardiac atrium [5]): 37%; inhibition at 50 µM (Aorta [7]): 7%
2 | COC(=O)C1=C(C)NC(C)=C(C(=O)OC)C1c1c(-c2c(OC)ccc(OC)c2[N+](=O)[O-])nc2sc(Cl)cn12 | < 5% | < 5% | 13.1% | 36.8% | – | – | – | – | – | – | –
3 | CCOC(=O)C1=C(C)NC(C)=C(C(=O)OCC)C1c1c(-c2cc(OC)ccc2OC)nc2sccn12 | 36.6% | 65.7% | 42.8% | 67.4% | – | 87% | 75.8% | – | – | – | –
4 | CCOC(=O)C1=C(C)NC(C)=C(C(=O)OCC)C1c1c(-c2cc(OC)ccc2OC)nc2sc(C)cn12 | < 5% | < 5% | < 5% | < 5% | 78% | – | – | 4810 nM | 250 nM | 43% | Ratio EC50 [11]: 20; Activity (Left cardiac atrium [12]): 89%
5 | CCOC(=O)C1=C(C)NC(C)=C(C(=O)OCC)C1c1c(-c2ccccc2F)nc2sccn12 | < 5% | 36.8% | 53.2% | 62.2% | 86% | – | – | 980 nM | 5150 nM | – | Activity (Left cardiac atrium [5]): 55%; inhibition at 50 µM (Aorta [7]): 17%
6 | CCOC(=O)C1=C(C)NC(C)=C(C(=O)OCC)C1c1c(-c2c(F)cccc2F)nc2sccn12 | < 5% | < 5% | 19.5% | 27.7% | 35% | – | – | – | – | 28% | Activity (Left cardiac atrium [15]): 33%
7 | COC(=O)C1=C(C)NC(C)=C(C(=O)OC)C1c1c(-c2ccccc2OC)nc2sccn12 | < 5% | < 5% | < 5% | < 5% | – | – | – | – | – | – | –
8 | CCOC(=O)C1=C(C)NC(C)=C(C(=O)OCC)C1c1c(-c2cc(OC)cc(OC)c2)nc2sc(Br)cn12 | < 5% | 29.6% | 17.4% | 42.4% | 80% | 14.5% | < 5% | 640 nM | 25 nM | – | Ratio EC50 [11]: < 10; Activity (Left cardiac atrium [15]): 93%; inhibition at 50 µM (Aorta [7]): 7%
9 | CCOC(=O)C1=C(C)NC(C)=C(C(=O)OCC)C1c1c(-c2ccc(Cl)c([N+](=O)[O-])c2)nc2sc(C)cn12 | < 5% | < 5% | < 5% | < 5% | 50% | < 5% | < 5% | 8480 nM | 190 nM | 24% | Ratio EC50 [11]: 25 to 56; Activity (Left cardiac atrium [16]): 64%
10 | CCOC(=O)C1=C(C)NC(C)=C(C(=O)OCC)C1c1c(-c2ccc(F)cc2)nc2sc(Cl)cn12 | 32.6% | 33.7% | 44.9% | 47.5% | 83% | 61.9% | < 5% | 1730 nM | 49 nM | 3% | Ratio EC50 [11]: 25 to 56; Activity (Left cardiac atrium [15]): 62%
11 | COC(=O)C1=C(C)NC(C)=C(C(=O)OC)C1c1c(-c2cc(OC)ccc2OC)nc2sccn12 | 82.9% | 96.7% | 51.9% | 99% | – | 83.9% | 77.6% | – | – | – | –
12 | COC(=O)C1=C(C)NC(C)=C(C(=O)OC)C1c1c(-c2ccc(OC(F)(F)F)cc2)nc2sccn12 | 52.3% | 54.2% | 37.4% | 37.7% | – | 93.8% | 93.8% | – | – | – | –
13 | COC(=O)C1=C(C)NC(C)=C(C(=O)OC)C1c1c(-c2ccccc2)nc2scc(C)n12 | < 5% | < 5% | 85.1% | 130% | – | 100.65% | 82.5% | – | – | – | –
14 | COC(=O)C1=C(C)NC(C)=C(C(=O)OC)C1c1c(-c2cc(OC)ccc2OC)nc2sc(Cl)cn12 | 78.8% | 99.6% | 42% | 108.4% | – | 81.3% | 91.8% | – | – | – | –
15 | CCOC(=O)C1=C(C)NC(C)=C(C(=O)OCC)C1c1c(-c2ccc(OC)c(OC)c2)nc2sc(Br)cn12 | 9% | 55.1% | 18.2% | 33.4% | 90% | 57.8% | 89.1% | 310 nM | – | – | Activity (Left cardiac atrium [16]): 39%; inhibition at 50 µM (Aorta [7]): 5%
16 | CCOC(=O)C1=C(C)NC(C)=C(C(=O)OCC)C1c1c(-c2cc([N+](=O)[O-])c(Cl)cc2Cl)nc2sc(CC)cn12 | 21.2% | 26.7% | 14.7% | 41.6% | 40% | 18% | < 5% | – | 33 nM | 15% | Activity (Left cardiac atrium [17]): 67%; Activity (Right cardiac atrium [18]): 58%; EC50 [19]: 1470 nM
17 | CCOC(=O)C1=C(C)NC(C)=C(C(=O)OCC)C1c1c(-c2ccc(Cl)cc2)nc2sc(Cl)cn12 | < 5% | < 5% | 25.1% | 47.1% | – | – | – | 1730 nM | 3500 nM | 45% | Activity (Left cardiac atrium [20]): 73%; Activity (Right cardiac atrium [21]): 94%
18 | COC(=O)C1=C(C)NC(C)=C(C(=O)OC)C1c1c(-c2cc(OC)c([N+](=O)[O-])cc2OC)nc2sccn12 | < 5% | < 5% | 31.5% | 46.3% | – | – | – | – | – | – | –
19 | C=CCOC(=O)C1=C(C)NC(C)=C(C(=O)OCC=C)C1c1c(-c2cc(OC)c([N+](=O)[O-])cc2OC)nc2sccn12 | < 5% | < 5% | 40.6% | 52.3% | 92% | 51.2% | 82% | 2380 nM | 25 nM | 15% | Ratio EC50 [11]: 95; Activity (Left cardiac atrium [16]): 96%
20 | COC(=O)C1=C(C)NC(C)=C(C(=O)OC)C1c1c(-c2cccc(OC)c2)nc2sccn12 | < 5% | < 5% | < 5% | < 5% | – | – | – | – | – | – | –
21 | COC(=O)C1=C(C)NC(C)=C(C(=O)OC)C1c1c(C(F)(F)F)nc2sc(C)cn12 | < 5% | < 5% | 35.4% | 44.1% | – | 100.3% | 63.7% | – | – | – | –
22 | CCOC(=O)C1=C(C)NC(C)=C(C(=O)OCC)C1c1c(-c2ccc(F)cc2)nc2sc(C)cn12 | 9.1% | 13.2% | 28.9% | 43.1% | – | – | – | 23 nM | – | 12% | Activity (Left cardiac atrium [15]): 37%; Activity (Right cardiac atrium [21]): 86%
23 | COC(=O)C1=C(C)NC(C)=C(C(=O)OC)C1c1c(-c2ccc(C(F)(F)F)cc2)nc2sccn12 | < 5% | < 5% | 17.5% | 36.6% | – | – | – | – | – | – | –
24 | COC(=O)C1=C(C)NC(C)=C(C(=O)OC)C1c1c(C(F)(F)F)nc2sccn12 | 73% | 86.7% | 44.1% | 84.5% | – | 79.2% | 105.4% | – | – | – | –
